The values that follow come from ChEMBL document CHEMBL1255256, “Bobel-24 activity against Cryptosporidium parvum in cell culture and in a SCID mouse model” (Antimicrob Agents Chemother, 2008).

Calls of active or inactive are those of the source. The rule behind the calls is not given here.

One data set relates to HCT-8. The experiment in a line: Cytotoxicity against human HCT8 cells assessed as cell viability by MTT assay. The class given is cell-based. The method in brief:
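HCT-8 cells exposed to compound and viability measured by MTT assay as percent viable cells.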
On the technique in general: Formazan colour is commonly taken as a measure of viable cells.

For data set [1], the system named is Cryptosporidium parvum. The experiment in a line: Antimicrobial activity against Cryptosporidium parvum infected in HCT8 cells assessed as growth inhibition rate at 22 to 90 uM after 48 hrs. Format: functional, organism-based. Conditions: HCT-8. Put shortly:
(§1)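 HCT-8 monolayers inoculated with 8 × 10^5 oocysts/ml, then incubated with 90, 45 or 22 μM compound (DMSO stock diluted in PBS). Fixed cultures stained with rhodamine-C3C3 mAb; developmental stages (meronts, gamonts) counted per field over 30 fields, mean of four replicate wells ± SD; percent growth inhibition versus medium and inhibition score (0–4).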

For data set [2], the system named is Cryptosporidium parvum. The data set can be described thus: Antimicrobial activity against Cryptosporidium parvum infected in SCID mouse assessed as decrease in oocyst shedding at 250 mg/kg/day, po for 2 weeks and measured 3 to 7 days after treatment. Format: functional, organism-based. Put shortly: (§2)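 Female C.B-17 SCID mice, 7 weeks old, infected orally with 1 × 10^7 oocysts in PBS; chronic infection allowed for 25 days. Compound suspended with polyvinylpyrrolidone, given orally at 250 (n=10) or 125 (n=10) mg/kg/day for 2 weeks; controls were PVP in water and untreated mice. Oocysts per 50 μl concentrated feces counted by IIF every 3 days; ANOVA with LSD.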

Data set [3] has as its system Cryptosporidium parvum. The experiment in a line: Antimicrobial activity against Cryptosporidium parvum infected in HCT8 cells assessed as growth inhibition at 90 uM pretreated for 30 min before infection measured after 48 hrs. Format: functional. The settings on record: HCT-8, read-out: GI. Put shortly:
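HCT-8 cells preincubated with 90 μM compound at 37°C for 30 min, then infected with excysted oocysts (8 × 10^5/ml). Meronts and gamonts counted after rhodamine-C3C3 mAb staining, 30 fields/well, four replicate wells; percent inhibition versus medium control and inhibition score.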

In data set [4] the test system is Cryptosporidium parvum. The experiment in a line: Antimicrobial activity against Cryptosporidium parvum DE infected in HCT8 cells assessed as growth inhibition at 90 uM after 24 hrs. The class given is functional. The settings on record: HCT-8, 24 h, read-out: GI. The method in brief:
(§3)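 Confluent HCT-8 monolayers inoculated with 8 × 10^5 excysted oocysts/ml, then infected cells treated with 90 μM compound (DMSO stock diluted in PBS) at 37°C in 5% CO2 (24 h per table footnote; 48 h per text). Fixed cells stained with rhodamine-labeled C3C3 mAb; meronts and gamonts counted in 30 fields/well, four replicate wells; percent inhibition and inhibition score versus medium control.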

Data set [5] relates to Cryptosporidium parvum. The data set can be described thus: Antimicrobial activity against Cryptosporidium parvum infected in SCID mouse assessed as decrease in oocyst shedding at 125 mg/kg/day, po for 2 weeks and measured every 3 days during treatment. The class given is functional, organism-based. The method in brief:
as §2

Data set [6] relates to Cryptosporidium parvum. The data set can be described thus: Antiparasitic activity against Cryptosporidium parvum sprozoites assessed as growth inhibition at 90 uM after 48 hrs. Format: functional. Conditions: read-out: GI. The method in brief: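 Excysted sporozoite suspension incubated with 90 μM compound at 37°C for 30 min, then used to infect confluent HCT-8 monolayers. Developmental stages counted after rhodamine-C3C3 mAb staining, 30 fields/well, four replicate wells; percent inhibition versus medium control and inhibition score.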

Data set [7] deals with Cryptosporidium parvum. The data set can be described thus: Antiparasitic activity against Cryptosporidium parvum infected into human HCT-8 cells assessed as growth inhibition at 90 uM after 48 hrs. The settings on record: HCT-8, 48 h, read-out: GI. Format: functional. The method in brief:
as §3

In data set [8] the test system is Cryptosporidium parvum. The experiment in a line: Antimicrobial activity against Cryptosporidium parvum infected in HCT8 cells assessed as decrease in parasite count at 22 to 90 uM after 48 hrs. Format: functional, organism-based. Conditions: HCT-8. The method in brief:
as §1

Data set [9] deals with Cryptosporidium parvum. The data set can be described thus: Antimicrobial activity against Cryptosporidium parvum infected in SCID mouse assessed as decrease in oocyst shedding at 125 mg/kg/day, po for 2 weeks and measured 3 to 7 days after treatment. Format: functional, organism-based. Put shortly:
as §2

In data set [10] the test system is Cryptosporidium parvum. The experiment in a line: Antiparasitic activity against Cryptosporidium parvum infected into human HCT-8 cells assessed as growth inhibition at 45 uM after 48 hrs. The class given is functional. The settings on record: HCT-8, 48 h, read-out: GI. Put shortly: as §1
Data set [11] concerns Cryptosporidium parvum. The experiment in a line: Antiparasitic activity against Cryptosporidium parvum infected into human HCT-8 cells assessed as growth inhibition at 22 uM after 48 hrs. Format: functional. The settings on record: HCT-8, 48 h, read-out: GI. The method in brief: as §1

`Oc1c(I)cc(I)cc1I`: the Activity entry in the data set on HCT-8 is “Non-toxic”; in the data set on Cryptosporidium parvum [1], “Dose-dependent effect”; with Cryptosporidium parvum [8], “Dose-dependent effect”. Further, the outcome with Cryptosporidium parvum [2] and with Cryptosporidium parvum [9] was inactive. In addition, the inhibition of growth at 90 µM in the data set on Cryptosporidium parvum [3] came out at 36%; in the data set with Cryptosporidium parvum [4], 99.6%; in the data set on Cryptosporidium parvum [6], 27.8%; in the data set on Cryptosporidium parvum [7], 96.5%. Also, the outcome in the data set with Cryptosporidium parvum [5] was Active. Also, the inhibition of growth at 45 µM in the data set on Cryptosporidium parvum [10] came out at 92.5%. Besides, the inhibition of growth at 22 µM in the data set on Cryptosporidium parvum [11] came to 50.1%.
